Assay results taken from ChEMBL document CHEMBL2046357, “Inhibitors of Dengue virus and West Nile virus proteases based on the aminobenzamide scaffold” (Bioorg Med Chem, 2012).
pIC50: −log10 of the molar value. Calls of active or inactive are those of the source. The rule behind the calls is not given here.

Assays:
dengue virus type 2 [1] = test: Inhibition of Dengue virus 2 NS2B-NS3 protease expressed in Escherichia coli Top10F' at 10 uM pre-incubated for 15 mins before addition of Bz-NIe-Lys-Arg-Arg-AMC substrate by spectrofluorometry
In short: (§1)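 Enzyme (DENV2 protease 25 nM; WNV protease 28 nM) pre-incubated with compound for 15 min at room temperature in 200 mM Tris·HCl pH 9.5, 30% glycerol, with 1% v/v DMSO final. Reaction started with 5 μM substrate. Fluorescence (ex 380/em 460 nm) followed every 90 s for up to 30 min at 37 °C. Percent inhibition calculated against no-compound fluorescence. Aprotinin and DMSO served as controls. Triplicates, averaged.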

dengue virus type 2 [2] = test: Inhibition of Dengue virus 2 NS2B-NS3 protease expressed in Escherichia coli Top10F' at 25 uM pre-incubated for 15 mins before addition of Bz-NIe-Lys-Arg-Arg-AMC substrate by spectrofluorometry; in short: as §1
West Nile virus [3] = test: Inhibition of West Nile virus NS2B-NS3 protease expressed in Escherichia coli Top10F' at 10 uM pre-incubated for 15 mins before addition of Bz-NIe-Lys-Arg-Arg-AMC substrate by spectrofluorometry; in short: as §1
West Nile virus [4] = test: Inhibition of West Nile virus NS2B-NS3 protease expressed in Escherichia coli Top10F' at 25 uM pre-incubated for 15 mins before addition of Bz-NIe-Lys-Arg-Arg-AMC substrate by spectrofluorometry; in short: as §1
[5] = Inhibition of Dengue virus 2 NS2B-NS3 protease expressed in Escherichia coli Top10F' pre-incubated for 15 mins before addition of Bz-NIe-Lys-Arg-Arg-AMC substrate by spectrofluorometry; parameters: species or system dengue virus type 2
In short: (§2)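 Protease (DENV2 25 nM; WNV 28 nM) pre-incubated with compound for 15 min at room temperature in 200 mM Tris·HCl pH 9.5 with 30% glycerol. Then 5 μM substrate added, and fluorescence (ex 380/em 460 nm) read at 37 °C for up to 30 min.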

West Nile virus [6] = test: Competitive inhibition of West Nile virus NS2B-NS3 protease expressed in Escherichia coli Top10F' at 1 to 5 uM uM assessed as increase in Km of substrate pre-incubated for 15 mins before addition of Bz-NIe-Lys-Arg-Arg-AMC substrate by spectrofluorometry
In short: (§3)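 Inhibitor fixed at 0, 1.0, 3.0 or 5.0 μM; substrate varied 0–50 μM. Initial cleavage rates used to derive apparent Km and kcat. Ki taken from secondary plot of Km,app against inhibitor concentration. Duplicates, repeated three times.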

West Nile virus [7] = test: Competitive inhibition of West Nile virus NS2B-NS3 protease expressed in Escherichia coli Top10F' at 1 to 5 uM uM assessed as reduction in kcat/Km of substrate pre-incubated for 15 mins before addition of Bz-NIe-Lys-Arg-Arg-AMC substrate by spectrofluorometry; in short: as §3
[8] = Inhibition of West Nile virus NS2B-NS3 protease expressed in Escherichia coli Top10F' pre-incubated for 15 mins before addition of Bz-NIe-Lys-Arg-Arg-AMC substrate by spectrofluorometry; in short: as §2
[9] = 25 uM, in the assay text read “at 25 uM” for “at 10 uM”

With `O=C(NCc1cn(CSc2ccccc2)nn1)Nc1ccc(C(=O)NCCN2CCOCC2)cc1` the inhibition (dengue virus type 2 [1]) was “inactive”, the inhibition (dengue virus type 2 [2]) was “inactive” and the inhibition (West Nile virus [3]; [9]) was “inactive”. For the same compound, the inhibition (West Nile virus [4]) was “inactive”.
In the case of `O=C(NCc1cn(Cc2ccccc2)nn1)Nc1ccc(C(=O)NCc2ccccc2)cc1`, the inhibition (dengue virus type 2 [1]) was “inactive”, the inhibition (dengue virus type 2 [2]) was “inactive” and the inhibition (West Nile virus [3]; [9]) was “inactive”. The inhibition (West Nile virus [4]) was “inactive”.
With `O=C(NCc1cn(Cc2ccccc2)nn1)Nc1cccc(C(=O)NCc2ccccc2)c1` the inhibition (dengue virus type 2 [1]) was “inactive”, the inhibition (dengue virus type 2 [2]) was “inactive” and the inhibition (West Nile virus [3]; [9]) was “inactive”. For the same compound, the inhibition (West Nile virus [4]) was “inactive”.
In the case of `O=C(NCc1cn(Cc2ccccc2)nn1)Nc1cccc(C(=O)Nc2cccc(Oc3ccccc3)c2)c1`, the inhibition (dengue virus type 2 [1]) was “inactive”, the inhibition (dengue virus type 2 [2]) was “inactive” and the inhibition (West Nile virus [3]; [9]) was “inactive”. For the same compound, the inhibition (West Nile virus [4]) was “inactive”.
For `O=C(NCc1cn(Cc2ccccc2)nn1)Nc1cccc(C(=O)NCCc2ccccc2)c1`, the inhibition (dengue virus type 2 [1]) was “inactive”, the inhibition (dengue virus type 2 [2]) was “inactive” and the inhibition (West Nile virus [3]; [9]) was “inactive”. For the same compound, the inhibition (West Nile virus [4]) was “inactive”.
For `O=C(NCc1cn(CSc2ccccc2)nn1)Nc1cccc(C(=O)NCc2ccccc2)c1`, the inhibition (dengue virus type 2 [1]) was “inactive”, the inhibition (dengue virus type 2 [2]) was “inactive” and the inhibition (West Nile virus [3]; [9]) was “inactive”. For the same compound, the inhibition (West Nile virus [4]) was “inactive”.
With `O=C(NCc1cn(Cc2ccc(F)cc2)nn1)Nc1ccc(C(=O)Nc2ccc(Oc3ccccc3)cc2)cc1` the inhibition (dengue virus type 2 [1]) was 55.3%, the pIC50 [5] was 5.17 and the inhibition (dengue virus type 2 [2]) was 76%. For the same compound, the inhibition (West Nile virus [3]; 10 uM) was 58.8%, the inhibition (West Nile virus [6]) was “Active” and the inhibition (West Nile virus [4]) was 82.3%. For the same compound, the inhibition (West Nile virus [7]) was “Active” and the pIC50 [8] was 5.26.
With `O=C(NCc1cn(Cc2ccc(F)cc2)nn1)Nc1ccc(C(=O)NCc2ccco2)cc1` the inhibition (dengue virus type 2 [1]) was “inactive”, the inhibition (dengue virus type 2 [2]) was “inactive” and the inhibition (West Nile virus [3]; [9]) was “inactive”. The inhibition (West Nile virus [4]) was “inactive”.
With `O=C(NCc1cn(CSc2ccccc2)nn1)Nc1ccc(C(=O)NCc2ccccc2)cc1` the inhibition (dengue virus type 2 [1]) was “inactive”, the inhibition (dengue virus type 2 [2]) was “inactive” and the inhibition (West Nile virus [3]; [9]) was “inactive”. The inhibition (West Nile virus [4]) was “inactive”.
`O=C(NCc1cn(Cc2ccc(F)cc2)nn1)Nc1ccc(C(=O)Nc2cccc(Oc3ccccc3)c2)cc1` gave an inhibition (dengue virus type 2 [1]) of 41.1%, an inhibition (dengue virus type 2 [2]) of 57% and an inhibition (West Nile virus [3]; 10 uM) of 44.5%. For the same compound, the inhibition (West Nile virus [4]) was 60.9%.
For `O=C(NCc1cn(CSc2ccccc2)nn1)Nc1ccc(C(=O)NCCc2ccccc2)cc1`, the inhibition (dengue virus type 2 [1]) was “inactive”, the inhibition (dengue virus type 2 [2]) was “inactive” and the inhibition (West Nile virus [3]; [9]) was “inactive”. The inhibition (West Nile virus [4]) was “inactive”.
`O=C(NCc1cn(CSc2ccccc2)nn1)Nc1cccc(C(=O)Nc2cccc(Oc3ccccc3)c2)c1` showed an inhibition (dengue virus type 2 [1]) of 40.3%, an inhibition (dengue virus type 2 [2]) of 58.2% and an inhibition (West Nile virus [3]; 10 uM) of 49.3%. The inhibition (West Nile virus [4]) was 60.3%.
With `O=C(NCc1cn(Cc2ccccc2)nn1)Nc1ccc(C(=O)Nc2ccccc2)cc1` the inhibition (dengue virus type 2 [1]) was “inactive”, the inhibition (dengue virus type 2 [2]) was “inactive” and the inhibition (West Nile virus [3]; [9]) was “inactive”. The inhibition (West Nile virus [4]) was “inactive”.
In the case of `O=C(NCc1cn(CSc2ccccc2)nn1)Nc1ccc(C(=O)NCc2ccco2)cc1`, the inhibition (dengue virus type 2 [1]) was “inactive”, the inhibition (dengue virus type 2 [2]) was “inactive” and the inhibition (West Nile virus [3]; [9]) was “inactive”. For the same compound, the inhibition (West Nile virus [4]) was “inactive”.
With `O=C(NCc1cn(Cc2ccc(F)cc2)nn1)Nc1ccc(C(=O)NCCc2ccccc2)cc1` the inhibition (dengue virus type 2 [1]) was “inactive”, the inhibition (dengue virus type 2 [2]) was “inactive” and the inhibition (West Nile virus [3]; [9]) was “inactive”. The inhibition (West Nile virus [4]) was “inactive”.
In the case of `O=C(NCc1cn(Cc2ccc(F)cc2)nn1)Nc1ccc(C(=O)Nc2ccccc2)cc1`, the inhibition (dengue virus type 2 [1]) was “inactive”, the inhibition (dengue virus type 2 [2]) was “inactive” and the inhibition (West Nile virus [3]; [9]) was “inactive”. The inhibition (West Nile virus [4]) was “inactive”.
In the case of `O=C(NCc1cn(Cc2ccc(F)cc2)nn1)Nc1ccc(C(=O)NCc2ccccc2)cc1`, the inhibition (dengue virus type 2 [1]) was “inactive”, the inhibition (dengue virus type 2 [2]) was “inactive” and the inhibition (West Nile virus [3]; [9]) was “inactive”. For the same compound, the inhibition (West Nile virus [4]) was “inactive”.
For `O=C(NCc1cn(CSc2ccccc2)nn1)Nc1ccc(C(=O)Nc2ccccc2)cc1`, the inhibition (dengue virus type 2 [1]) was “inactive”, the inhibition (dengue virus type 2 [2]) was “inactive” and the inhibition (West Nile virus [3]; [9]) was “inactive”. For the same compound, the inhibition (West Nile virus [4]) was “inactive”.
For `O=C(NCc1cn(CSc2ccccc2)nn1)Nc1ccc(C(=O)Nc2ccc(Oc3ccccc3)cc2)cc1`, the inhibition (dengue virus type 2 [1]) was “inactive”, the inhibition (dengue virus type 2 [2]) was “inactive” and the inhibition (West Nile virus [3]; [9]) was “inactive”. For the same compound, the inhibition (West Nile virus [4]) was “inactive”.
With `O=C(NCc1cn(Cc2ccccc2)nn1)Nc1ccc(C(=O)Nc2cccc(Oc3ccccc3)c2)cc1` the inhibition (dengue virus type 2 [1]) was “inactive”, the inhibition (dengue virus type 2 [2]) was “inactive” and the inhibition (West Nile virus [3]; [9]) was “inactive”. The inhibition (West Nile virus [4]) was “inactive”.
In the case of `O=C(NCc1cn(Cc2ccccc2)nn1)Nc1ccc(C(=O)NCCc2ccccc2)cc1`, the inhibition (dengue virus type 2 [1]) was “inactive”, the inhibition (dengue virus type 2 [2]) was “inactive” and the inhibition (West Nile virus [3]; [9]) was “inactive”. The inhibition (West Nile virus [4]) was “inactive”.
In the case of `O=C(NCc1cn(Cc2ccccc2)nn1)Nc1ccc(C(=O)NCCN2CCOCC2)cc1`, the inhibition (dengue virus type 2 [1]) was “inactive”, the inhibition (dengue virus type 2 [2]) was “inactive” and the inhibition (West Nile virus [3]; [9]) was “inactive”. For the same compound, the inhibition (West Nile virus [4]) was “inactive”.
For `O=C(NCc1cn(CSc2ccccc2)nn1)Nc1cccc(C(=O)NCCc2ccccc2)c1`, the inhibition (dengue virus type 2 [1]) was “inactive”, the inhibition (dengue virus type 2 [2]) was “inactive” and the inhibition (West Nile virus [3]; [9]) was “inactive”. The inhibition (West Nile virus [4]) was “inactive”.
In the case of `O=C(NCc1cn(Cc2ccc(F)cc2)nn1)Nc1ccc(C(=O)NCCN2CCOCC2)cc1`, the inhibition (dengue virus type 2 [1]) was “inactive”, the inhibition (dengue virus type 2 [2]) was “inactive” and the inhibition (West Nile virus [3]; [9]) was “inactive”. The inhibition (West Nile virus [4]) was “inactive”.
With `O=C(NCc1cn(Cc2ccccc2)nn1)Nc1ccc(C(=O)NCc2ccco2)cc1` the inhibition (dengue virus type 2 [1]) was “inactive”, the inhibition (dengue virus type 2 [2]) was “inactive” and the inhibition (West Nile virus [3]; [9]) was “inactive”. For the same compound, the inhibition (West Nile virus [4]) was “inactive”.
`O=C(NCc1cn(Cc2ccccc2)nn1)Nc1ccc(C(=O)Nc2ccc(Oc3ccccc3)cc2)cc1` gave an inhibition (dengue virus type 2 [1]) of 39.4%, an inhibition (dengue virus type 2 [2]) of 52.5% and an inhibition (West Nile virus [3]; 10 uM) of 46.5%. For the same compound, the inhibition (West Nile virus [4]) was 58%.
